FGF22 binding = binders of human FGF22 protein, primary screen, FGF22 synaptogenesis inhibitor project, biophysical, thermal shift, single point; activity (Tm shift, normalised), % at 9.99 µM; recombinant FGF22 thermal shift, SYPRO orange fluorescence; percent of sucrose octasulfate shift, DMSO zero; 340,000 compounds, 1.5% hits; AID 651658, 2012; Fibroblast growth factor 22 (Homo sapiens), Q9HCT0;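 active = mean Tm shift, scaled 0 neutral to 100 positive control, at about 1.3% or above, every replicate too, limit read from the data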
Target sequence (Q9HCT0 whole entry, looked up): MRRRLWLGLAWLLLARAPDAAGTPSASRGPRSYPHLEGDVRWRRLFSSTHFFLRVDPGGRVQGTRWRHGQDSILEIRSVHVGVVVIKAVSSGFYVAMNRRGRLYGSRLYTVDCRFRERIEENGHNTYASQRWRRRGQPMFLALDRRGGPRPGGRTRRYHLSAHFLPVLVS
EBNA-1 inh = EBNA-1 DNA-binding inhibitors, primary screen, biochemical, fluorescence polarization; inhibition, % at 14.8 µM; 300,000 compounds, 0.34% hits; AID 1950, 2009; in the data active = inhibition above about 28%
HCV NS3 hel inh = inhibitors of HCV NS3 helicase, primary screen, biochemical, Cy5 molecular beacon fluorescence. 290,000 compounds, 0.56% hits. AID 1800, 2009. inhibition, % at 10.9 µM. NS3 helicase DNA unwinding;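 active = inhibition above the mean of all tested compounds plus 3 SD, set per campaign, cut at about 35% in these data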
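Control set: DMSO versus 110 µM thioflavine S; Material: NS3 helicase fragment of HCV; Measured by: Cy5 fluorescence at 0 and 60 min, beacon hairpin quenching; Read-out basis: percent inhibition from t60/t0 fluorescence ratio; Times: reaction time 60 min, 25 °C; Repeats: single replicate; Compound dosing: single dose, 10.9 µM nominal final, DMSO 0.8% final.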
NR3A LBD binder = binders of NR3A ligand-binding domain, primary screen, biophysical, differential scanning fluorimetry, uHTS; 340,000 compounds, 2.5% hits; Tm shift relative to glycine control, % at 25 µM; NR3A LBD differential scanning fluorimetry, Tm shift; 0% = protein alone, 100% = glycine-bound protein;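 active = melting temperature shift of at least 10% of the positive control shift, at one fixed dose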
DNA FID counter = compounds displacing fluorescent DNA intercalator, primary screen, artefact control for HCV NS3 helicase inhibitor project, biochemical, FID fluorescence | DNA fluorescent intercalator displacement | inhibition, % at 7.9 µM | 290,000 compounds, 0.17% hits; in the data active = inhibition above about 37%;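 also: higher means more ethidium bromide displaced from hairpin DNA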
ZTA DNA inh = counter-screen for EBNA-1 inhibitors: inhibitors of Epstein-Barr virus ZTA; inhibition, % at 11 µM; P03206; AID 2234; ZTA-DNA binding, fluorescence polarization; 320,000 compounds, 0.15% hits; in the data active = inhibition above about 33%
Target sequence (P03206 whole entry, looked up): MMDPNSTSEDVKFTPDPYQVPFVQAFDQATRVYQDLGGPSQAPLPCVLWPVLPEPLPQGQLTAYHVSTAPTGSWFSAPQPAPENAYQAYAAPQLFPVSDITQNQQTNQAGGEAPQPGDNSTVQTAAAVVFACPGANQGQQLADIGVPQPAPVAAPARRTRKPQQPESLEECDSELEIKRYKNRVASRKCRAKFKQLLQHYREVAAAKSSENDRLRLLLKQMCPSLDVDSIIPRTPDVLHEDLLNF
Hits are given with their value; – = inactive; · = no result shown. A selection: hits, their analogues and other compounds. The true share with any hit is near 3.6%.

SMILES | FGF22 binding | EBNA-1 inh | HCV NS3 hel inh | NR3A LBD binder | DNA FID counter | ZTA DNA inh
CC1=Nc2ccccc2/C1=C\c1nc(-c2ccc(F)cc2)oc1O | – | – | – | 30 | – | –
Clc1ccc(Cn2cnc3ccccc32)cc1 | 43 | – | – | – | – | –
Cc1[nH]nc(-c2ccc(OCc3cnn(-c4ccccc4)c3)c(C)c2O)c1Oc1ccccc1 | · | – | – | – | – | –
N#CCCn1cc(C(=O)Nc2ccc([N+](=O)[O-])cc2)c(-c2cc3ccccc3o2)n1 | – | – | – | 14 | – | –
COc1ccc(-c2cc(-c3ccc(O)cc3)nc(N)c2C#N)cc1 | – | – | – | – | – | –
CCCNC(=O)CN(CCc1ccccc1)S(C)(=O)=O | · | – | – | 13 | – | –
O=C(C[C@@H]1CC[C@@H]2[C@H](COC[C@H](O)CN2Cc2ccc(F)cc2)O1)N1CCc2ccccc2C1 | – | · | · | · | · | ·
O=C(Nc1ccccc1)N[C@H]1CC[C@@H](CCNS(=O)(=O)c2ccccc2F)O[C@H]1CO | – | · | · | · | · | ·
Cc1[nH]c2ccccc2c1C(=O)COC(=O)c1cccc(S(=O)(=O)N2CCCCC2)c1 | · | – | – | 21 | – | –
C[C@H]1CN([C@@H](C)CO)C(=O)c2cc(C#CCN(C)C)cnc2O[C@@H]1CN(C)C(=O)NC1CCCC1 | – | · | · | · | · | ·
CC(=O)c1sc(NC(=O)c2ccc(C)c(C)c2)nc1C | 44 | – | – | – | – | –
Nc1nn(-c2ccccc2)c(N)c1N=Nc1ccccc1F | – | – | – | – | – | –
O=C(C[C@H]1CC[C@@H]2[C@H](COC[C@H](O)CN2C(=O)Nc2ccc(F)cc2)O1)NCCCN1CCOCC1 | – | · | · | · | · | ·
COc1ccc(NC(=O)c2cc3ccc(O)cc3o/c2=N\O)cc1 | – | – | – | 36 | – | –
COc1ccc(S(=O)(=O)Nc2ccc3c(c2)C(=O)N([C@H](C)CO)C[C@H](C)[C@H](CN(C)Cc2ccncc2)O3)cc1 | – | · | · | · | · | ·
CC(Oc1ccc(Cl)cc1Cl)c1nc(-c2ccc(NC(=O)c3ccncc3)cc2)no1 (stereo unspecified) | – | – | – | 22 | – | –
O=c1cc(O)c2sc(Nc3ccc(F)cc3)nc2[nH]1 | – | – | – | – | – | –
Cc1cccc(NC(=O)c2ncn3c2C(=O)N(C)CC3)c1 | 43 | · | · | · | · | ·
Cc1ccc2nc3[nH]c(=O)[nH]c(=O)c3c(N)c2c1 | – | · | · | – | · | ·
CCOC(=O)C1=C(c2ccccc2)N=c2s/c(=C\c3cccc(O)c3)c(=O)n2C1c1cccs1 (stereo unspecified) | · | – | – | 14.1 | – | –
O=C(CCC(NC(=O)OCc1ccccc1)C(=O)OCc1ccccc1)NCC(=O)OCc1ccccc1 (stereo unspecified) | · | – | – | 12 | – | –
CCOc1cc(/C=C2/SC(=S)N(Cc3ccccc3)C2=O)ccc1O | – | – | – | – | – | –
c1ccc(Cn2c(-c3ccccc3)nc3nc4ccccc4nc32)cc1 | · | – | – | 18 | – | –
CC(C)C#Cc1cnc2c(c1)C(=O)N([C@@H](C)CO)C[C@H](C)[C@H](CN(C)C(=O)c1ccccc1F)O2 | – | · | · | · | · | ·
Cc1cc(C)c2nc(NCc3ccccc3O)sc2c1 | – | – | – | 27 | – | –
COCCNC(=S)N(CCc1c(C)[nH]c2ccc(Cl)cc12)Cc1cccnc1 | – | – | – | – | – | –
O=C(O)Cc1ccc(NC(=O)c2ccc3c(c2)C(=O)N(CC2CCCO2)C3=O)cc1 (stereo unspecified) | – | – | – | 11 | – | –
CCOC(=O)c1cnn(CCOC(=O)c2ccc(OC)cc2)c1NC(=O)c1ccc(OC)cc1 | · | – | – | 16 | – | –

Compound activity: PubChem BioAssay, several laboratories
